Data as given in ChEMBL document CHEMBL1123067, “Evaluation of the brain-specific delivery of radioiodinated (iodophenyl)alkyl-substituted amines coupled to a dihydropyridine carrier” (J Med Chem, 1985).

Experiments:
Format in all cases: ADME, organism-based
Rattus norvegicus [1] = test: Distribution of radioactivity in blood tissues of Sprague-Dawley rats after 15 min injecton by intravenously; 0.95-1.06; conditions: in vivo, iv, 0.25 h
How it was run: (§1)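 Female Sprague-Dawley rats, 10–12 weeks old (170–200 g), fed ad libitum. The ¹²⁵I-labelled agent was dissolved in minimal Me2SO, diluted with saline to a final 20% Me2SO, filtered (0.22 μm), and injected into a lateral tail vein under ether anaesthesia. Tissues were counted against samples of the injected solution and expressed as % injected dose/g (mean, range). Brain/blood ratio is from the means.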

Rattus norvegicus [2] = test: Distribution of radioactivity in kidney tissues of Sprague-Dawley rats after 60 min injecton by intravenously; 0.99-1.24; conditions: in vivo, iv, 1 h
Rattus norvegicus [3] = test: Distribution of radioactivity in heart tissues of Sprague-Dawley rats after 30 min injecton by intravenously; 0.36-0.42; conditions: in vivo, iv, 0.5 h; how it was run: as §1
Rattus norvegicus [4] = test: Distribution of radioactivity in brain tissues of Sprague-Dawley rats after 5 min injecton by intravenously; 0.35-0.72; conditions: in vivo, iv; how it was run: as §1
Rattus norvegicus [5] = test: Distribution of radioactivity in heart tissues of Sprague-Dawley rats after 5 min injecton by intravenously; 0.39-0.74; conditions: in vivo, iv
Rattus norvegicus [6] = test: Distribution of radioactivity in brain tissues of Sprague-Dawley rats after 15 min injecton by intravenously; 0.34-0.5; conditions: in vivo, iv, 0.25 h; how it was run: as §1
Rattus norvegicus [7] = test: Distribution of radioactivity in liver tissues of Sprague-Dawley rats after 30 min injecton by intravenously; 1.57-1.66; conditions: in vivo, iv, 0.5 h
Rattus norvegicus [8] = test: Distribution of radioactivity in lung tissues of Sprague-Dawley rats after 30 min injecton by intravenously; 0.6-0.66; conditions: in vivo, iv, 0.5 h
Rattus norvegicus [9] = test: Distribution of radioactivity in heart tissues of Sprague-Dawley rats after 15 min injecton by intravenously; 0.52-0.62; conditions: in vivo, iv, 0.25 h; how it was run: as §1
Rattus norvegicus [10] = test: Distribution of radioactivity in blood tissues of Sprague-Dawley rats after 30 min injecton by intravenously; 0.69-0.84; conditions: in vivo, iv, 0.5 h; how it was run: as §1
Rattus norvegicus [11] = test: Distribution of radioactivity in lung tissues of Sprague-Dawley rats after 15 min injecton by intravenously; 0.77-0.86; conditions: in vivo, iv, 0.25 h
Rattus norvegicus [12] = test: Distribution of radioactivity in blood tissues of Sprague-Dawley rats after 5 min injecton by intravenously; 0.58-1.17; conditions: in vivo, iv; how it was run: as §1
Rattus norvegicus [13] = test: Distribution of radioactivity in kidney tissues of Sprague-Dawley rats after 5 min injecton by intravenously; 0.62-1.13; conditions: in vivo, iv
Rattus norvegicus [14] = test: Distribution of radioactivity in liver tissues of Sprague-Dawley rats after 15 min injecton by intravenously; 1.37-1.74; conditions: in vivo, iv, 0.25 h
Rattus norvegicus [15] = test: Distribution of radioactivity in brain tissues of Sprague-Dawley rats after 60 min injecton by intravenously; 0.05-0.06; conditions: in vivo, iv, 1 h; how it was run: as §1
Rattus norvegicus [16] = test: Distribution of radioactivity in lung tissues of Sprague-Dawley rats after 60 min injecton by intravenously; 0.36-0.44; conditions: in vivo, iv, 1 h
Rattus norvegicus [17] = test: Distribution of radioactivity in lung tissues of Sprague-Dawley rats after 5 min injecton by intravenously; 0.54-1.07; conditions: in vivo, iv
Rattus norvegicus [18] = test: Distribution of radioactivity in liver tissues of Sprague-Dawley rats after 5 min injecton by intravenously; 0.73-1.45; conditions: in vivo, iv
Rattus norvegicus [19] = test: Distribution of radioactivity in blood tissues of Sprague-Dawley rats after 60 min injecton by intravenously; 0.49-0.58; conditions: in vivo, iv, 1 h; how it was run: as §1
Rattus norvegicus [20] = test: Distribution of radioactivity in liver tissues of Sprague-Dawley rats after 60 min injecton by intravenously; 1.36-1.74; conditions: in vivo, iv, 1 h
Rattus norvegicus [21] = test: Distribution of radioactivity in brain tissues of Sprague-Dawley rats after 30 min injecton by intravenously; 0.18-0.36; conditions: in vivo, iv, 0.5 h; how it was run: as §1
Rattus norvegicus [22] = test: Distribution of radioactivity in kidney tissues of Sprague-Dawley rats after 15 min injecton by intravenously; 1.59-2.03; conditions: in vivo, iv, 0.25 h
Rattus norvegicus [23] = test: Distribution of radioactivity in kidney tissues of Sprague-Dawley rats after 30 min injecton by intravenously; 1.67-2.11; conditions: in vivo, iv, 0.5 h
Rattus norvegicus [24] = test: Distribution of radioactivity in heart tissues of Sprague-Dawley rats after 60 min injecton by intravenously; 0.22-0.29; conditions: in vivo, iv, 1 h
Rattus norvegicus [25] = test: Distribution of radioactivity in blood tissues of Sprague-Dawley rats after 60 min injection by intravenously; value ranges from 0.54-0.63; conditions: in vivo, iv, 1 h; how it was run: as §1
Rattus norvegicus [26] = test: Distribution of radioactivity in heart tissues of Sprague-Dawley rats after 30 min injection by intravenously; value ranges from 0.75-1.03; conditions: in vivo, iv, 0.5 h; how it was run: as §1
Rattus norvegicus [27] = test: Distribution of radioactivity in lung tissues of Sprague-Dawley rats after 15 min injection by intravenously; value ranges from 1.05-1.5; conditions: in vivo, iv, 0.25 h
Rattus norvegicus [28] = test: Distribution of radioactivity in kidney tissues of Sprague-Dawley rats after 60 min injection by intravenously; value ranges from 1.17-1.48; conditions: in vivo, iv, 1 h
Rattus norvegicus [29] = test: Distribution of radioactivity in kidney tissues of Sprague-Dawley rats after 15 min injection by intravenously; value ranges from 2.24-3.12; conditions: in vivo, iv, 0.25 h
[30] = Brain to blood ratio in Sprague-Dawley rats after 15 min injection by intravenously; conditions: rat, brain and blood, iv; how it was run: as §1
Rattus norvegicus [31] = test: Distribution of radioactivity in kidney tissues of Sprague-Dawley rats after 30 min injection by intravenously; value ranges from 1.56-1.83; conditions: in vivo, iv, 0.5 h
Rattus norvegicus [32] = test: Distribution of radioactivity in liver tissues of Sprague-Dawley rats after 60 min injection by intravenously; value ranges from 1.12-1.44; conditions: in vivo, iv, 1 h
Rattus norvegicus [33] = test: Distribution of radioactivity in blood tissues of Sprague-Dawley rats after 15 min injection by intravenously; value ranges from 0.97-1.12; conditions: in vivo, iv, 0.25 h; how it was run: as §1
Rattus norvegicus [34] = test: Distribution of radioactivity in lung tissues of Sprague-Dawley rats after 5 min injection by intravenously; value ranges from 1.35-1.74; conditions: in vivo, iv
[35] = Brain to blood ratio in Sprague-Dawley rats after 60 min injection by intravenously; conditions: rat, brain and blood, iv; how it was run: as §1
Rattus norvegicus [36] = test: Distribution of radioactivity in liver tissues of Sprague-Dawley rats after 30 min injection by intravenously; value ranges from 1.77-2.08; conditions: in vivo, iv, 0.5 h
Rattus norvegicus [37] = test: Distribution of radioactivity in liver tissues of Sprague-Dawley rats after 15 min injection by intravenously; value ranges from 2.43-2.92; conditions: in vivo, iv, 0.25 h
Rattus norvegicus [38] = test: Distribution of radioactivity in blood tissues of Sprague-Dawley rats after 30 min injection by intravenously; value ranges from 0.73-0.85; conditions: in vivo, iv, 0.5 h; how it was run: as §1
Rattus norvegicus [39] = test: Distribution of radioactivity in brain tissues of Sprague-Dawley rats after 30 min injection by intravenously; value ranges from 0.17-0.20; conditions: in vivo, iv, 0.5 h; how it was run: as §1
Rattus norvegicus [40] = test: Distribution of radioactivity in brain tissues of Sprague-Dawley rats after 60 min injection by intravenously; value ranges from 0.15-0.19; conditions: in vivo, iv, 1 h; how it was run: as §1
Rattus norvegicus [41] = test: Distribution of radioactivity in kidney tissues of Sprague-Dawley rats after 5 min injection by intravenously; value ranges from 3.18-4.74; conditions: in vivo, iv
Rattus norvegicus [42] = test: Distribution of radioactivity in heart tissues of Sprague-Dawley rats after 60 min injection by intravenously; value ranges from 0.64-0.86; conditions: in vivo, iv, 1 h
[43] = Brain to blood ratio in Sprague-Dawley rats after 30 min injection by intravenously; conditions: rat, brain and blood, iv; how it was run: as §1
Rattus norvegicus [44] = test: Distribution of radioactivity in heart tissues of Sprague-Dawley rats after 5 min injection by intravenously; value ranges from 1.24-1.46; conditions: in vivo, iv
Rattus norvegicus [45] = test: Distribution of radioactivity in heart tissues of Sprague-Dawley rats after 15 min injection by intravenously; value ranges from 0.89-1.24; conditions: in vivo, iv, 0.25 h; how it was run: as §1
Rattus norvegicus [46] = test: Distribution of radioactivity in brain tissues of Sprague-Dawley rats after 5 min injection by intravenously; value ranges from 0.28-0.37; conditions: in vivo, iv; how it was run: as §1
Rattus norvegicus [47] = test: Distribution of radioactivity in brain tissues of Sprague-Dawley rats after 15 min injection by intravenously; value ranges from 0.20-0.25; conditions: in vivo, iv, 0.25 h; how it was run: as §1
Rattus norvegicus [48] = test: Distribution of radioactivity in liver tissues of Sprague-Dawley rats after 5 min injection by intravenously; value ranges from 2.98-3.22; conditions: in vivo, iv
Rattus norvegicus [49] = test: Distribution of radioactivity in blood tissues of Sprague-Dawley rats after 5 min injection by intravenously; value ranges from 1.38-1.5; conditions: in vivo, iv; how it was run: as §1
Rattus norvegicus [50] = test: Distribution of radioactivity in lung tissues of Sprague-Dawley rats after 60 min injection by intravenously; value ranges from 0.61-0.86; conditions: in vivo, iv, 1 h
Rattus norvegicus [51] = test: Distribution of radioactivity in lung tissues of Sprague-Dawley rats after 30 min injection by intravenously; value ranges from 0.86-1.13; conditions: in vivo, iv, 0.5 h
[52] = Brain to blood ratio in Sprague-Dawley rats after 5 min injection by intravenously; conditions: rat, brain and blood, iv; how it was run: as §1

**Q.** Which results are given for `Nc1ccc([125I])cc1`?
**A.** Distribution (Rattus norvegicus [1]): 0.99%; Distribution (Rattus norvegicus [2]): 1.12%; Distribution (Rattus norvegicus [3]): 0.39%; Distribution (Rattus norvegicus [4]): 0.58%; Distribution (Rattus norvegicus [5]): 0.63%; Distribution (Rattus norvegicus [6]): 0.43%; Distribution (Rattus norvegicus [7]): 1.6%; Distribution (Rattus norvegicus [8]): 0.62%; Distribution (Rattus norvegicus [9]): 0.57%; Distribution (Rattus norvegicus [10]): 0.77%; Distribution (Rattus norvegicus [11]): 0.81%; Distribution (Rattus norvegicus [12]): 0.94%; Distribution (Rattus norvegicus [13]): 0.97%; Distribution (Rattus norvegicus [14]): 1.57%; Distribution (Rattus norvegicus [15]): 0.06%; Distribution (Rattus norvegicus [16]): 0.39%; Distribution (Rattus norvegicus [17]): 0.86%; Distribution (Rattus norvegicus [18]): 1.16%; Distribution (Rattus norvegicus [19]): 0.54%; Distribution (Rattus norvegicus [20]): 1.6%; Distribution (Rattus norvegicus [21]): 0.27%; Distribution (Rattus norvegicus [22]): 1.81%; Distribution (Rattus norvegicus [23]): 1.8%; Distribution (Rattus norvegicus [24]): 0.24%

**Q.** With `CN1C=CCC(C(=O)NCCc2ccc([125I])cc2)=C1` as the compound, how does the Distribution (Rattus norvegicus [25]) read?
**A.** 0.57%

**Q.** And the Distribution (Rattus norvegicus [26])?
**A.** 0.86%

**Q.** What about the Distribution (Rattus norvegicus [27]) of the same compound?
**A.** 1.2%

**Q.** What about the Distribution (Rattus norvegicus [28]) of the same compound?
**A.** 1.28%

**Q.** What about the Distribution (Rattus norvegicus [29]) of the same compound?
**A.** 2.54%

**Q.** And the Kp at 0.25 h [30]?
**A.** 0.21

**Q.** And the Distribution (Rattus norvegicus [31])?
**A.** 1.72%

**Q.** What about the Distribution (Rattus norvegicus [32]) of the same compound?
**A.** 1.24%

**Q.** What about the Distribution (Rattus norvegicus [33]) of the same compound?
**A.** 1.03%

**Q.** What about the Distribution (Rattus norvegicus [34]) of the same compound?
**A.** 1.48%

**Q.** What about the Kp at 1 h [35] of the same compound?
**A.** 0.29

**Q.** And the Distribution (Rattus norvegicus [36])?
**A.** 1.89%

**Q.** And the Distribution (Rattus norvegicus [37])?
**A.** 2.63%

**Q.** And the Distribution (Rattus norvegicus [38])?
**A.** 0.77%

**Q.** What about the Distribution (Rattus norvegicus [39]) of the same compound?
**A.** 0.18%

**Q.** And the Distribution (Rattus norvegicus [40])?
**A.** 0.17%

**Q.** What about the Distribution (Rattus norvegicus [41]) of the same compound?
**A.** 4.19%

**Q.** What about the Distribution (Rattus norvegicus [42]) of the same compound?
**A.** 0.72%

**Q.** What about the Kp at 0.5 h [43] of the same compound?
**A.** 0.23

**Q.** What about the Distribution (Rattus norvegicus [44]) of the same compound?
**A.** 1.37%

**Q.** What about the Distribution (Rattus norvegicus [45]) of the same compound?
**A.** 1.08%

**Q.** What about the Distribution (Rattus norvegicus [46]) of the same compound?
**A.** 0.32%

**Q.** And the Distribution (Rattus norvegicus [47])?
**A.** 0.22%

**Q.** What about the Distribution (Rattus norvegicus [48]) of the same compound?
**A.** 3.1%

**Q.** And the Distribution (Rattus norvegicus [49])?
**A.** 1.42%

**Q.** What about the Distribution (Rattus norvegicus [50]) of the same compound?
**A.** 0.66%

**Q.** And the Distribution (Rattus norvegicus [51])?
**A.** 0.97%

**Q.** What about the Kp at 5 min [52] of the same compound?
**A.** 0.22
